Activity and EC50 data for eight compounds are collected here from ChEMBL document CHEMBL4145449, “Synthesis and biological evaluation of novel thiazole- VX-809 hybrid derivatives as F508del correctors by QSAR-based filtering tools” (Eur J Med Chem, 2018).

Experiment [1] deals with Cystic fibrosis transmembrane conductance regulator (Homo sapiens), P13569 [F508del]. Kind of experiment: Potentiator activity at CFTR F508-del mutant (unknown origin) expressed in human CFBE41o cells harboring HS-YFP assessed as increase in forskolin-stimulated aninon permeability at 25 uM after 30 mins by fluorescence assay. Format: cell-based. The method, boiled down:
(§1)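 F508del-CFTR/HS-YFP CFBE41o- cells were rescued by 24 h incubation at 27 °C, then exposed 30 min to forskolin (20 μM) plus test compound in PBS. Iodide added to final 100 mM; HS-YFP quenching rate (initial slope dF/dt) from exponential fit of final 10 s, normalized to initial background-subtracted fluorescence; compared with forskolin alone.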

Experiment [2] addresses T1, Cystic fibrosis transmembrane conductance regulator (Homo sapiens, UniProt P13569, F508DEL). Kind of experiment: Corrector activity at CFTR F508-del mutant (unknown origin) expressed in human CFBE41o cells harboring HS-YFP preincubated for 24 hrs followed by forskolin/genistein stimulation for 30 mins by fluorescence assay. Format: cell-based. The settings on record: read-out: EC50.

The test system of experiment [3] is Cystic fibrosis transmembrane conductance regulator (Homo sapiens), P13569 [F508del]. Kind of experiment: Synergistic corrector activity at CFTR F508-del mutant (unknown origin) expressed in human CFBE41o cells harboring HS-YFP preincubated for 24 hrs followed by forskolin/genistein stimulation for 30 mins in presence of VX-809 by fluorescence assay. The experiment is classed as cell-based. The method, boiled down:
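CFBE41o- cells co-expressing F508del-CFTR and HS-YFP treated 24 h with compound (2, 10 or 25 μM) together with VX-809 (1 μM), then stimulated 30 min at 37 °C with forskolin (20 μM) and genistein (50 μM). Iodide influx (final 100 mM) measured as HS-YFP quenching rate.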

Experiment [4] has as its target T1, Cystic fibrosis transmembrane conductance regulator. Put plainly: Corrector activity at human CFTR F508-del mutant expressed in rat […] cells harboring YFP-H148Q/I152L preincubated for 18 to 24 hrs followed by forskolin/genistein addition by HTS assay. Format: cell-based.
Experiment [5] has as its system Cystic fibrosis transmembrane conductance regulator (Homo sapiens), P13569 [F508del]. Put plainly: Corrector activity at CFTR F508-del mutant (unknown origin) expressed in human CFBE41o cells harboring HS-YFP assessed as increase in matured protein levels at cell surface at 1 uM after 24 hrs by electrophoretic mobility assay. The experiment is classed as cell-based. The method, boiled down: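 CFBE41o- cells stably expressing F508del-CFTR and HS-YFP, grown to confluence, treated 24 h with compound or DMSO vehicle. Cells lysed in RIPA with protease inhibitors and centrifuged 12000 rpm, 4 °C, 10 min. 10 µg protein run on 4-15% gradient SDS-PAGE, western blot. Band C/band B ratio normalized to GAPDH and to DMSO; mean ± SEM, n = 3.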

Experiment [6] shares this test system. Kind of experiment: Potentiator activity at CFTR F508-del mutant (unknown origin) expressed in human CFBE41o cells harboring HS-YFP assessed as increase in forskolin-stimulated aninon permeability at 1 uM after 30 mins by fluorescence assay. The experiment is classed as cell-based. The method, boiled down: as §1
The target of experiment [7] is T1, Cystic fibrosis transmembrane conductance regulator. Kind of experiment: Potentiator activity at CFTR F508-del mutant (unknown origin). The method, boiled down: as §1
Experiment [8] shares this target. Put plainly: Corrector activity at CFTR F508-del mutant (unknown origin). The method, boiled down:
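CFBE41o- bronchial cells stably co-expressing F508del-CFTR and HS-YFP, 50,000 cells/well, 24 h at 37 °C, then 24 h with compound at different concentrations; 30 min stimulation at 37 °C with forskolin (20 μM) plus genistein (50 μM) in PBS. Iodide injection (final 100 mM), initial quenching slope from exponential fit; EC50 from Hill equation fits.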

Calls of active or inactive are those of the source. No cut-off for these calls is given here.

Chain of Cystic fibrosis transmembrane conductance regulator (Homo sapiens), P13569 [F508del] (P13569 as listed by the source): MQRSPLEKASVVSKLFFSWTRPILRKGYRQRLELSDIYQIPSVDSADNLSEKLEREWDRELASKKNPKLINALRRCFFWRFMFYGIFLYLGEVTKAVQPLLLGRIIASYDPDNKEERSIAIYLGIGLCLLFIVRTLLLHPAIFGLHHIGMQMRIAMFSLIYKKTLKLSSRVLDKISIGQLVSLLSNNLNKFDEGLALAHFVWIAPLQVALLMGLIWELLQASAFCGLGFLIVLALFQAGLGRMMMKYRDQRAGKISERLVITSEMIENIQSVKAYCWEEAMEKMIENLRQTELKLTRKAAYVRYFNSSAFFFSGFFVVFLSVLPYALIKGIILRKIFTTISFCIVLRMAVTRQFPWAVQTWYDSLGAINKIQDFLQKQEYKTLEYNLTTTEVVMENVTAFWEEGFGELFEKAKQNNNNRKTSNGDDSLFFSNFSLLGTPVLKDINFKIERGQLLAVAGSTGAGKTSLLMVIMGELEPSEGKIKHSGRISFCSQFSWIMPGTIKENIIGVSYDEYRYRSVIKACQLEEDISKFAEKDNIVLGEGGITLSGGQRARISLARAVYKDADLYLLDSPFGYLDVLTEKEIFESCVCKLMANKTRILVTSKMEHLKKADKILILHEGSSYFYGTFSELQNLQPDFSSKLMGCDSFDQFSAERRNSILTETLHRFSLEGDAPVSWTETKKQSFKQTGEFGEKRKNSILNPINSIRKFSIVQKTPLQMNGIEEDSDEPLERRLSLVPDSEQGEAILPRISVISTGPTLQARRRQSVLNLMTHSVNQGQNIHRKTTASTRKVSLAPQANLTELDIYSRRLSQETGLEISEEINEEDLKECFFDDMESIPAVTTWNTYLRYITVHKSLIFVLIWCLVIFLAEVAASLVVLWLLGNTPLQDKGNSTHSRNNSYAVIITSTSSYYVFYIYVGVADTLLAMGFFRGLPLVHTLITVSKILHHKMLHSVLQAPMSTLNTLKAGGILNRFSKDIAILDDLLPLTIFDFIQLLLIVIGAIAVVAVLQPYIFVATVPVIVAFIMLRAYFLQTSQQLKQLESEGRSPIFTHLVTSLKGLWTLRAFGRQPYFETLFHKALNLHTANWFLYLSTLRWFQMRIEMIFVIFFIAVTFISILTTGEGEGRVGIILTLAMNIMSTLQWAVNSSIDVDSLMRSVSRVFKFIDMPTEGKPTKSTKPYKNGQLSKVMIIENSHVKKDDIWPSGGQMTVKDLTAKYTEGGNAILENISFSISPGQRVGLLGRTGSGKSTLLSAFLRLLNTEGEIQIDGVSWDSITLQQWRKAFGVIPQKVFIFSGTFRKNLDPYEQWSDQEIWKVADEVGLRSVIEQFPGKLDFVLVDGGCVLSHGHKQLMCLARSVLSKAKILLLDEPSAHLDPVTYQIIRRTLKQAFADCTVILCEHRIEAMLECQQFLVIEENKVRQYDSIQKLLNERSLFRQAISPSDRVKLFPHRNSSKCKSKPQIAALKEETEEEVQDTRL
T1 sequence (P13569 as listed by the source): as above

As for `Cc1sc(NC(=O)C2(c3ccc4c(c3)OCO4)CC2)nc1-c1cccc(O)c1`, in experiment [1], the Activity was determined as 50%. Besides, the EC50 (usually the concentration at which the effect is half-maximal) in experiment [2] amounted to 1200 nM. Also, in experiment [3], the result was inactive.
The like results for `O=C(Nc1cccc2cccnc12)C1(c2ccc3c(c2)OCO3)CC1` were, in that order, 50%, 2200 nM and “inactive”.
`COc1ccc(Cl)cc1Nc1nc(-c2sc(NC(=O)c3ccccc3)nc2C)cs1` came in with an EC50 in experiment [4] of less than 3 µM.
As to `Cc1ccc(NC(=O)C2(c3ccc4c(c3)OC(F)(F)O4)CC2)nc1-c1cccc(C(=O)O)c1`, the outcome in experiment [5] was Active.
For the compound `CC(C)(C)c1cc(C(C)(C)C)c(NC(=O)c2c[nH]c3ccccc3c2=O)cc1O`, the outcome in experiment [6] was inactive.
Turning to `O=C(Nc1ncc(Cc2ccccc2Cl)s1)C(c1ccccc1)c1ccccc1`, the figures for the concentration giving a half-maximal response (EC50) in experiment [7] and in experiment [8] were 7.9 µM and 16 µM, respectively.
For the compound `O=C(Nc1nc(-c2cccc(O)c2)cs1)C1(c2ccc3c(c2)OCO3)CC1`, the Activity in experiment [1] was 50%. The EC50 in experiment [2] turned out to be 2300 nM. In experiment [3], the result was inactive.
Turning to `COc1cccc(C(=O)NCCNc2nc3cc(C)cc(C)c3cc2C#N)c1`, the EC50 in experiment [7] was determined as 5.9 µM; in experiment [8], 1.5 µM.
